Assay [1] addresses T1, Acid ceramidase (Rattus norvegicus) (UniProt Q6P7S1).
T1 sequence (whole entry): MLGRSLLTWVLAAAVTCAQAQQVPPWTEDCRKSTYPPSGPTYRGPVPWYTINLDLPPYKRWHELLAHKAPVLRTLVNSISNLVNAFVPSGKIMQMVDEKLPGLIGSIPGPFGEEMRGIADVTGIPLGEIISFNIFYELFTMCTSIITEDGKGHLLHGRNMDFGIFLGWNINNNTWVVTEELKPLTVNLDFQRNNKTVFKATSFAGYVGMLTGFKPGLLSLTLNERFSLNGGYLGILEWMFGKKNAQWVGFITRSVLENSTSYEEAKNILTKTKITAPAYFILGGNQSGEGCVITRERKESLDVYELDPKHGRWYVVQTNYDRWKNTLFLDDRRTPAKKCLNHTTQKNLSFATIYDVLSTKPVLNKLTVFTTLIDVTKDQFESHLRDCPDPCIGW
In words: Inhibition of rat lung acid ceramidase overexpressed in HEK293 cells using N-Lauroyl ceramide as substrate preincubated at 10 uM for 30 mins followed by substrate addition by LC-MS analysis. Type of assay: cell-based. An outline of the steps:
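Enzyme (25 μg) from HEK293 cells overexpressing rat AC was preincubated with compound for 30 min at 37 °C in 100 mM NaH2PO4, 100 mM trisodium citrate, 0.1% Triton X-100, 3 mM DTT, pH 4.5. Then 100 μM N-lauroyl ceramide was added. Lauric acid (m/z 199) was measured by negative-ion LC-MS with heptadecanoic acid (m/z 269) as internal standard.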

The target of assay [2] is T2, N-acylethanolamine-hydrolyzing acid amidase (Homo sapiens, UniProt Q02083).
T2 sequence (Q02083 whole entry): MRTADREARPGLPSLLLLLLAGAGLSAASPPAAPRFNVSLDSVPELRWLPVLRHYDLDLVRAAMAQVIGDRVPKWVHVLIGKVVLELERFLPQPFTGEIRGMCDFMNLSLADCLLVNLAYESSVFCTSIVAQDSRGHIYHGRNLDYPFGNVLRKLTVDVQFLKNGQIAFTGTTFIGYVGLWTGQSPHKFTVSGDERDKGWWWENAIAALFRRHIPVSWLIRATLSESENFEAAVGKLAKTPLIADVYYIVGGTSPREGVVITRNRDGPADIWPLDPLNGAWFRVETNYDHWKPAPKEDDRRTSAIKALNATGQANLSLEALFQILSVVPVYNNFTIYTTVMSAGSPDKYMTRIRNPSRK
Kind of assay: Inhibition of C-terminal His-6-tagged recombinant human spleen NAAA enzyme expressed in HEK293 cells. Type of assay: cell-based. An outline of the steps:
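Stable HEK293 clone (G418 selection) expressing h-NAAA; cell pellets sonicated, then membrane fraction prepared by centrifugation with a freeze/thaw step. 10 μg protein preincubated 30 min at 37 °C with inhibitor in citrate/phosphate buffer pH 4.5 (0.1% Triton X-100, 3 mM DTT). Duplicates then given 50 μM 10-cis-heptadecenoylethanolamide for 30 min at 37 °C. Heptadecenoic acid measured by UPLC-MS; IC50 from fixed-slope nonlinear regression.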

Assay [3] in a line: Selectivity ratio of IC50 for rat NAAA to IC50 for human NAAA.
Assay [4] concerns the target T3, Fatty-acid amide hydrolase 1 (Rattus norvegicus) (UniProt P97612).
T3 sequence (whole entry): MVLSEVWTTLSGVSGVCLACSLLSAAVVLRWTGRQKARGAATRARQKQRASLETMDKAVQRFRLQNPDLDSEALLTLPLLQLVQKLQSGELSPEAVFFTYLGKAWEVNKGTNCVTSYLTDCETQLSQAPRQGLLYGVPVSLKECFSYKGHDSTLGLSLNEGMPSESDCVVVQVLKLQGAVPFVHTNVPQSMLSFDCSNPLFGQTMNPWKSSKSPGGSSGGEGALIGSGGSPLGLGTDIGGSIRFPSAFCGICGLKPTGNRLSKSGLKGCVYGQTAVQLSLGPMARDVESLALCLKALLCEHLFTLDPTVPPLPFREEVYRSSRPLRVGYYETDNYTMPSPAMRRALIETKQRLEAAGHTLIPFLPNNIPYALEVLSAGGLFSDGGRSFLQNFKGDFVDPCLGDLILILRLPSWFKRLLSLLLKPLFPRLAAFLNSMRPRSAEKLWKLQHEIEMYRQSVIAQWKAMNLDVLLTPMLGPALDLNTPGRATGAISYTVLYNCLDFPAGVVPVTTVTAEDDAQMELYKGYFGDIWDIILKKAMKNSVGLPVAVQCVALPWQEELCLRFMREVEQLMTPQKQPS
In words: Inhibition of rat brain FAAH using [3H]anandamide as substrate preincubated at 10 uM for 10 mins followed by substrate addition by liquid scintillation counting. An outline of the steps:
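Rat brain homogenate (50 μg protein) was preincubated with compound for 10 min. Then 30 min at 37 °C with 1 μM cold AEA plus 0.6 nM [3H]AEA in 50 mM Tris pH 7.4 containing 0.05% fatty-acid-free BSA. Stopped with cold CHCl3/MeOH 1:1, and the aqueous phase was counted.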

The target in assay [5] is T4, N-acylethanolamine-hydrolyzing acid amidase (Rattus norvegicus, UniProt Q5KTC7).
T4 sequence (Q5KTC7 whole entry): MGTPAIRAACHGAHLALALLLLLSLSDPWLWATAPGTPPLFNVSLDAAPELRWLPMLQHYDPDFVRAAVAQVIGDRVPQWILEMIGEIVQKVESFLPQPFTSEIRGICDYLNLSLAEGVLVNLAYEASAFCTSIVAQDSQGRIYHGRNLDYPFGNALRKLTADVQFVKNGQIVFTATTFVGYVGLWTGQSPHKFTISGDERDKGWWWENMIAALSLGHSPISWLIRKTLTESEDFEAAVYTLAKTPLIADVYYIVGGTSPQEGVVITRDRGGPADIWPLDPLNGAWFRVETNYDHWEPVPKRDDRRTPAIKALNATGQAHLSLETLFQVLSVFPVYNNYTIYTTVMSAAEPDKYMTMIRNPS
In words: Inhibition of Sprague Dawley rat lung native NAAA enzyme using heptadecenoylethanolamide as substrate preincubated for 30 mins followed by substrate addition measured after 30 mins by UPLC-MS analysis. Put shortly: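 Native enzyme from lungs of male Sprague-Dawley rats (275-300 g). Lungs were homogenized in 20 mM Tris-HCl pH 7.4 with 0.32 M sucrose, spun at 800g, then the supernatant at 12000g. The pellet was freeze/thawed in PBS, and the final 105000g pellet was used. Protein (10 μg) was preincubated with compound or vehicle for 30 min at 37 °C in NaH2PO4/citrate buffer pH 4.5 with 0.1% Triton X-100 and 3 mM DTT. Then 50 μM substrate, 37 °C, 30 min, duplicates. Heptadecenoic acid quantified against heptadecanoic acid internal standard. IC50 by fixed-slope nonlinear regression.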

Regarding `C[C@@H]1OC(=O)[C@@H]1NC(=O)OCCCOCc1ccccc1`, the inhibition in assay [1] and in assay [4] was less than 10% throughout. For the same compound, the IC50 in assay [2] was 20 nM. For the same compound, in assay [3], the Ratio IC50 amounted to 2. `CC(CCCCc1ccccc1)OC(=O)N[C@H]1C(=O)O[C@H]1C` (single isomer, unassigned; diastereomer 1): the IC50 in assay [5] (read-out: IC50) stood at 18 nM.

In the case of `C[C@@H]1OC(=O)[C@@H]1NC(=O)OCc1ccc(-c2ccccc2)cc1`, the results for the inhibition in assay [1] and in assay [4] were 30% and less than 10%, respectively.

Turning to `C[C@@H]1OC(=O)[C@@H]1N(C)C(=O)OCCCCCc1ccccc1`, in assay [5], the IC50 entry is on record as “Not Active”. `C[C@@H]1OC(=O)[C@@H]1NC(=O)OCc1cccc(-c2ccccc2)c1`: the IC50 in assay [5] (read-out: IC50) was determined as 23000 nM. Turning to `C[C@@H]1OC(=O)[C@@H]1NC(=O)OCCCCCc1ccccc1`, the inhibition in assay [1] and in assay [4] was less than 10% throughout. Besides, the Ratio IC50 in assay [3] was found to be 2. As for `CC(C)C(CCCCc1ccccc1)OC(=O)N[C@H]1C(=O)O[C@H]1C` (single isomer, unassigned; diastereomer 2), the IC50 in assay [5] (read-out: IC50) turned out to be 12200 nM. As for `CC(CCCCc1ccccc1)OC(=O)N[C@H]1C(=O)O[C@H]1C` (mixture of isomers), the IC50 in assay [5] (read-out: IC50) came to 29 nM.

As for `C[C@@H]1OC(=O)[C@@H]1NC(=O)OCCCCCC1CCCCC1`, the inhibition in assay [1] and in assay [4] was less than 10% throughout. In addition, in assay [3], the Ratio IC50 turned out to be 2. The IC50 in assay [5] (read-out: IC50) was 13 nM. In the case of `CCCCCCC[C@@H](C)OC(=O)N[C@H]1C(=O)O[C@H]1C`, the IC50 in assay [5] (read-out: IC50) is 270 nM. Same read-out and setting: with `C[C@@H]1OC(=O)[C@@H]1NC(=O)OCCCc1ccccc1` the figure was 90 nM. Take `CCCCCOC(=O)N[C@H]1C(=O)O[C@H]1C`: the IC50 in assay [5] (read-out: IC50) was found to be 760 nM. In the case of `CCCCCCC[C@H](C)OC(=O)N[C@H]1C(=O)O[C@H]1C`, the inhibition in assay [1] stood at 45%; in assay [4] it was 19%. Moreover, the Ratio IC50 in assay [3] was 2. Regarding `C[C@H]1OC(=O)[C@@H]1NC(=O)OCCCCCc1ccccc1`, in assay [5] (read-out: IC50), the IC50 was determined as 20 nM. The same measure, in the same setting: the value for `CC(C)C(CCCCc1ccccc1)OC(=O)N[C@H]1C(=O)O[C@H]1C` (stereo partly drawn) was 80 nM; that for `CCCCCCCC(C)OC(=O)N[C@H]1C(=O)O[C@H]1C` (mixture of isomers) was 60 nM; that for `CC(CCCCc1ccccc1)OC(=O)N[C@H]1C(=O)O[C@H]1C` (single isomer, unassigned; diastereomer 2) was 5100 nM.

Usually inhibition stands for the percentage by which the read-out fell short of the control. A low value points to a response near the control. The term IC50 denotes the concentration that inhibits the measured activity by half.

The values are drawn from ChEMBL document CHEMBL2417404, “Synthesis and structure-activity relationship (SAR) of 2-methyl-4-oxo-3-oxetanylcarbamic acid esters, a class of potent N-acylethanolamine acid amidase (NAAA) inhibitors” (J Med Chem, 2013).
